Measurements from the EternaBench riboswitch data.

System: MS2 coat protein
Experiment: apparent Kd, MS2 coat protein; higher = weaker binding; RNA-MaP array; FMN 200 µM where present
Summary of the method: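 In 100 mM Tris-HCl pH 7.5, 80 mM KCl, 4 mM MgCl2, BSA, DTT, yeast tRNA and Tween-20, SNAP-549-labelled MS2 coat protein was titrated from 0.7 or 1.5 nM, doubling to 3 µM, over designs transcribed by stalled E. coli RNA polymerase on Illumina sequencing-chip clusters. This was done first without ligand, then with ligand held constant. After green signal was normalised to red-channel RNA signal and control-cluster median Fmax, the apparent Kd was taken as the median of filtered per-cluster binding-curve fits.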

[1] = designed as: OFF switch for flavin mononucleotide, no ligand
[2] = ligand present: flavin mononucleotide, designed as: OFF switch for flavin mononucleotide
[3] = designed as: ON switch for flavin mononucleotide, no ligand
[4] = ligand present: flavin mononucleotide, designed as: ON switch for flavin mononucleotide

Row | Sequence | apparent Kd [1] [nM] | apparent Kd [2] [nM] | apparent Kd [3] [nM] | apparent Kd [4] [nM]
1 | UUGUUAUGUGUAGGAUAUGCAUAUUAUUAUUAUGCAGAAGGACAUGAGGAUCACCCAUGUGUAUUGUUAUUAUAUAUUAUAUAU | 22.8 | 30.5 |  | 
2 | CUGUUUUUCGCAGGAUAUGCUCCUCCUUUAUUAGCAGAAGGGCGUUAAACAUGAGGAUCACCCAUGUAUGGUAAUGACAUUUUC | 33.6 | 209 |  | 
3 | GGGUCAUAUGUUAGGAUAUUGGAGGCAAGUGCCGUUAAGAAGGAACAUGAGGAUCACCCAUGUCUAACUGACUU | 34.5 | 66 |  | 
4 | UUUAUAAAGGUAGGAUAUUGUAUUAUAAUUAAAUAAGAAGGAUCUCACAUGAGGAUCACCCAUGUAAGAGGAUCACCCAUGUAU | 8.68 | 9.25 |  | 
5 | AUAGAAGACUAGAAGGACCUAGCUGUAUACCGUCGAGGUAUAUAGCUAGGUAGGAUAUGGGACAUGAGGAUCACCCAUGUCUUG |  |  | 8.58 | 7.58
6 | CAGGAAAUAGAGGAUAUAGGAGUCGAUAGACUCCUAGAAGGCUAUACAUGAGGAUCACCCAUGUGUCCUACCUG | 16.7 | 43 |  | 
7 | UUCUUGGCAGGAUAUGCUUUUUUAGACAUGAGGAUCACCCAUGUGAUUAUUUUUGGUUUUGCAGAAGGGCCUUAAU | 65.4 | 87.2 |  | 
8 | AUUUUAUAACAAGGAUAUACUAAACAUGAGGAUCACCCAUGUAAUAUUAUGAGUGAGAGAGAGAAGUAGAAGGUGUAUUAUUUU | 102 | 128 |  | 
9 | CGUGACUCAGGAUAUCUAUUAUGUCACAUGAGGAUCACCCAUGUCCAGCGAAAGCUGGAGGGAGAAGGGAGUCACG | 97.9 | 34.9 |  | 
10 | AAAGAAAAACUAGAGGAUAUCCGAGUGGUAACAUGAGGAUCACCCAUGUGAUGAAAGGAACAUGAGGAGAAGGCUAGAAGAAAAA |  |  | 21.7 | 8.11
11 | GGAAAACAUGAGGAUCACCCAUGUGAGGAUAUCGAUGUCCAGAGGGAGGUGCGGGACUCGAGAAGGCACUUGGA | 34.2 | 82.8 |  | 
12 | AAAUGCUGAGGAUAUACAUGAGGAUCACCCAUGUACUAAACUCGCAAGGGCAUCCGGUGUAGAAGGCAGCCUCA | 17.3 | 39.7 |  | 
13 | UUCUUACAUGAGGAUCACCCAUGUCAGGAUAUCUCCACACUGCGCUUGCGCAGUGUAUAGAGAAGGGACAGGCU | 49.4 | 47.5 |  | 
14 | AAUAAACAUGAGGAUCACCCAUGUCAGGAUAUGCGUCUAUCCUUAUUGCAUAGAUACGGCAGAAGGGACUAAUG | 31.9 | 56.9 |  | 
15 | GCAUAUCAGGGAGGAUAUGACAUGAGGAUCACCCAUGUAAUUAUGGCUCUGUCAGAAGGCCCAUCAUCACUAUAGUGACGAGAA | 479 | 63.2 |  | 
16 | GCCAGGAUGUGAGGAUAUGCUGAGGAUAACUCAGCAGAAGGCACAUGAGGAUCACCCAUGUAAACUUAUAAUAAAUACCCUGGC | 13 | 28.4 |  | 
17 | GAUCUGAUAGGAUAUACAUGAGGAUCACCCAUGUGCGAGCUAGCGAAAGCUAGCUCAGGUAGAAGGGUCAGAUC | 12 | 15.5 |  | 
18 | UUAUAAAGAGUGAGGAUAUGCUGGUCCAUGGAUCAGCAGAAGGCACAUGAGGAUCACCCAUGUAAAAUAAUAUU | 18.3 | 37.6 |  | 
19 | GGUUGUCAUCGUCGUCCUUUCGUUACAUGAGGAUCACCCAUGUAGGAUAUGCUGCAUUCGAUGUGGCAGAAGGGCAUGUGUGUU | 18.1 | 31.6 |  | 
20 | CAUUAUUAUCGAGGAUAUCCUAUUGAAAUUCUGGGAGAAGGCGGACUCAACAUGAGGAUCACCCAUGUGAGACGGAUGCUAGGG | 20.2 | 15.8 |  | 
21 | CAAUUUAUGUCAGGAUAUACAAUACAAUGAUUAGUAGAAGGGAUUAAUACAUGAGGAUCACCCAUGUCAUGUGUCAUAAUAACC | 26.1 | 20.1 |  | 
22 | UAUAUAUAGUAAGGAUAUGUAUUUAUAUUAUAAACAGAAGGUACUGACAUGAGGAUCACCCAUGUUUUAGUGUGGGCAUGUAGA | 77.9 | 114 |  | 
23 | CUCCGUGGCGAGAAGGACGGAAUUUAAGGUUCUGUAGGAUAUCGAAACAUGAGGAUCACCCAUGUAUUGAUCGGGUGCAGUGUG | 26.9 | 32.2 |  | 
24 | GUUGGGUGUCAUGUCGCACAUGAGGAUCACCCAUGUAGGAGGUAGGAUAUCCACGAGAAACAAGCGGAGAAGGGCCAUUAGCGU | 27.9 | 31.3 |  | 
25 | CGUUCAGAGAACGAUACGAAUAGACAUGAGGAUCACCCAUGUAGAAGGACAACGGAAUAAACGUUGUAGGAUAUACAUUUAGUG | 41.3 | 111 |  | 
26 | UUCGUGUGACAGAAGGGUCUUUCGGGCUGGGAGGCAGGAUAUGUGACAUGAGGAUCACCCAUGUUGGUAUCGUCUGUGUGUACG | 6.15 | 12.8 |  | 
27 | UUAUUUAUACAAGGAUAUCAAUUAUAUACAAAUCCAACAUGAGGAUCACCCAUGUUUUAUUUUUUUGAGAAGGUGUAUUGUCAG |  |  | 32.8 | 32
28 | AUGGCUAAUGAGAAGGUGUAUAUAAAUUAUAUACAAGGAUAUCGGUCAAGCAUGAAAACAUGAGGAUCACCCAUGUUAAGCCAU |  |  | 8.11 | 7.01

Row | Sequence | apparent Kd [1] [nM] | apparent Kd [2] [nM] | apparent Kd [3] [nM] | apparent Kd [4] [nM]
29 | UGUUGUAUUACAGGAUAUCUAUUGUUUUUAUUUAGAGAAGGGUAUUCACAUGAGGAUCACCCAUGUAUAUACGAGGAAGUUGUG |  |  | 59.4 | 63.2
30 | UUUUAGUCAGGAUAUACAUGAGGAUCACCCAUGUAAAAUUUUAAUUUAAUUUUAAGGUGUAGAAGGGACAUUAA | 27.6 | 29.4 |  | 
31 | AGGUAGUCAGGAUAUUAUUUUUAGCGGGAUAACGCUGAGGGUGAGAAGGGACAUGAGGAUCACCCAUGUUUUGA | 258 | 191 |  | 
32 | AAGAUGCGGAUAGGAUAUGGAAAUAAAUAAAGACCAGAAGGAUUGGUCACACAACAUGAGGAUCACCCAUGUGUGUGUUGUGAA | 13.9 | 10.6 |  | 
33 | GCUCGCGUCGGUUCGCUGGCCUGAGAGGAUAUCCACUGGCAUGUCGACAUGAGGAUCACCCAUGUGGAGAAGGCUCAGGAUAAA | 311 | 552 |  | 
34 | CGGCUCUCAGGAUAUACCUUGGGUGGCCAACUGUUUCGUUUACAUGAGGAUCACCCAUGUAGAAGGGAGGGCAA | 53.8 | 33 |  | 
35 | GCCUCAGAAUUAAUUGUGAGAAGCAGAAGGCUAUAUCUUAUGUUAGACAUGAGGAUCACCCAUGUAGAGGAUAUGCUGUUACAG | 7.84 | 12 |  | 
36 | AUCAGCUGGUCAGGAUAUACAUCACUGCUUCGGCAGUGUAUUAAGAUCACAUGAGGAUCACCCAUGUAGAAGGGACCAGCUGAU | 30.3 | 341 |  | 
37 | UGUAAUGUUAUUACAGAGGUUUAGAAGGAUAUACAUCGACAUGACCGUACAUGAGGAUCACCCAUGUAGAAGGUCUAACUUCGU | 5.43 | 5.31 |  | 
38 | GCUUCUUAAUUUCAAACUUACGAUUCAGAAGGUGAAUUUUACACAUGAGGAUCACCCAUGUUACUCAAGGAUAUGAUUUGACUA |  |  | 18.7 | 14
39 | AAUCGGGAGCAGAAGGCAUGUCAUAAGACAUGAGGAUCACCCAUGUAGUUAAGGCGAAAGCCGCAUGAGGAUAUGCUCCCGUAA |  |  | 71.2 | 6.27
40 | CCGGAAACGGGUAGCUGACAUGAGGAUCACCCAUGUGUUACACAGGAUAUGGAUCCUAAUUGGAUCCAGAAGGGUGUCAGCUAC |  |  | 220 | 36.5
41 | AAUAUGUCAUCAGGAUAUCGAGACCGGCGAGUACGAGAAGGGAUGACAUGAGGAUCACCCAUGUGAGACGCGUGAUUUGCAGGU | 105 | 304 |  | 
42 | CAUGUCCUCACAGGAUAUGCUGGACUUUGUCCAGCAGAAGGGUGAACAUGAGGAUCACCCAUGUAAUGGACAUGUAUAUUUAAU |  |  | 801 | 50.9
43 | ACUCGAUUUUUGGGUAUACUAUAUGAGGAUAUCAUACAUCUAUACAUGAGGAUCACCCAUGUGACUGAGAAGGCAUAUAUAAUA |  |  | 18.8 | 9.15
44 | UAUAUAUAGUAAGGAUAUGUAUUAAUUUUAUUAACAGAAGGUACUGACAUGAGGAUCACCCAUGUUUUAGUGUGGGCAUGUAGA | 84.2 | 149 |  | 
45 | CCUAAGGACACAGGAUAUAGCGUCGUGGCUGGGCUCCAACGGCGAGCGGCGCUAGAAGGGUGACCACAUGAGGAUCACCCAUGU |  |  | 522 | 150
46 | UCCACUGCUGAGAAGGGAUAGAUAUCGUUCUAGUCAGGAUAUCAAUACAGUGCAGCAUGAGGACAUGAGGAUCACCCAUGUAUU |  |  | 14.2 | 10.9
47 | AUCAGCUCGUCAGGAUAUACCUCACUGCGUCAGCAGUGUGGUAAGAUCACAUGAGGAUCACCCAUGUAGAAGGGACGAGCUGAU | 6.44 | 6.19 |  | 
48 | CUUUUGUGAGGAUAUUAGUAUUAAAUAAAUAAAAUUACUACUGAGAAGGCACAUGAGGAUCACCCAUGUUCCUC | 30.3 | 131 |  | 
49 | UUGGACGUCGUAGGAUAUGGAGGAUAUUCCUACAUGAGGAUCACCCAUGUUGACAUGGAAGAAGGACAGAAGGACGAUGUCCAU |  |  | 10.1 | 4.14
50 | UAUAUUAACAAGAAGGCUAACAUGAGGAUCACCCAUGUUGUACAUGGAUAUAGAGGAUAUUGCUAAUAAUUAUUUAUCAUAAUU | 20.4 | 18.3 |  | 
51 | CUUUUAUAAUAGAAGGUUGACUUUAAGUGGAUCACCCAUGUGUAGGUACAAAGGAUAUGUAGUUACAUGAGGAUCACCCAUGUU |  |  | 306 | 201
52 | UAUUUUAACUAAGGAUAUCUAUAUUAAUUUGAAACAUGAGGAUCACCCAUGUUCAUGGGUUUAUAAGAGAAGGUAGAUGAAUAA |  |  | 48.7 | 20.7
53 | CUCUUGUCAGGAUAUUAUGGACGAUAGCAGGGCUACGUCAGUGAGAAGGGACAUGAGGAUCACCCAUGUAAAAU | 83.6 | 55.2 |  | 
54 | GCGAUAUUGUAAGGAUAUACUCUGUGAUGAAGAGUAGAAGGUACUUACAUGAGGAUCACCCAUGUUUAACGUGAUACUAAUCGC |  |  | 541 | 210
55 | UUAUUUAGGUAGGAUAUCGAUAUUAAUCCCUAUCGAGAAGGGUCUACAUGAGGAUCACCCAUGUUAGCAUGUUU | 21.5 | 21.3 |  | 
